Reference: ChEMBL document CHEMBL3352281, “Canthin-6-one displays antiproliferative activity and causes accumulation of cancer cells in the G2/M phase” (J Nat Prod, 2014)
The source made the active and inactive calls. The calls are words filed in the database; no cut-off is given here.

How the values were obtained:
[1] = Toxicity against human NHDF assessed as cell viability at 160 uM incubated for 3 days by MTT assay; type: cell-based; settings: NHDF cells, read-out: Activity
How it was run: (§1)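 Normal human dermal fibroblasts kept 3 days in DMEM with 10% FCS at increasing concentrations up to 160 μM, DMSO-matched controls. MTT reduction read at 540 nm as percentage viability (mean ± SEM, n = 3), with microscopic morphology scoring.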

[2] = Toxicity against human NHDF assessed as reduction in cell viability incubated for 3 days by MTT assay; type: cell-based; settings: NHDF cells; how it was run: as §1
PC-3 [3] = test: Antiproliferative activity against human PC3 cells assessed as inhibition of cell growth at 40 uM after 4 days; type: functional, cell-based
How it was run: (§2)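 Cell counting: 40 000 cells/well seeded and grown at 37 °C, 5% CO2 in medium with 10% FCS, 2 mM glutamine and penicillin-streptomycin (Ham's F12 for PC-3, RPMI for Jurkat, DMEM for the others). Compound added from a 50-fold stock in 10% DMSO; controls 0.2% DMSO. Quadruplicate wells trypsinized (Jurkat not) and counted in a Malassez chamber; mean ± SEM, n = 4.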

HT-29 [4] = test: Antiproliferative activity against human HT-29 cells assessed as inhibition of cell growth at 40 uM after 4 days; type: functional, cell-based; how it was run: as §2
Jurkat [5] = test: Antiproliferative activity against human Jurkat cells assessed as inhibition of cell growth at 40 uM after 4 days; type: functional, cell-based; how it was run: as §2
C6 [6] = test: Antiproliferative activity against rat C6 cells assessed as inhibition of cell growth at 40 uM after 4 days; type: functional, cell-based; how it was run: as §2
NIH3T3 [7] = test: Antiproliferative activity against mouse NIH/3T3 cells assessed as inhibition of cell growth at 40 uM after 4 days; type: functional, cell-based; how it was run: as §2
HeLa [8] = test: Antiproliferative activity against human HeLa cells assessed as inhibition of cell growth at 40 uM after 2 days; type: functional; settings: 48 h, read-out: GI; how it was run: as §2
HeLa [9] = test: Antiproliferative activity against human HeLa cells assessed as inhibition of cell growth at 10 uM after 4 days; type: functional; settings: 96 h, read-out: GI; how it was run: as §2
[10] = Antiproliferative activity against human PC3 cells assessed as inhibition of cell growth at 10 to 60 uM after 4 days; type: functional, cell-based; settings: PC-3, 96 h; how it was run: as §2
HT-29 [11] = test: Antiproliferative activity against human HT-29 cells assessed as inhibition of cell growth at 10 to 60 uM after 4 days; type: functional, cell-based; settings: HT-29, 96 h; how it was run: as §2
Jurkat [12] = test: Antiproliferative activity against human Jurkat cells assessed as inhibition of cell growth at 10 to 60 uM after 4 days; type: functional, cell-based; settings: 96 h; how it was run: as §2
HeLa [13] = test: Antiproliferative activity against human HeLa cells assessed as inhibition of cell growth at 10 to 60 uM after 4 days; type: functional, cell-based; settings: 96 h; how it was run: as §2
C6 [14] = test: Antiproliferative activity against rat C6 cells assessed as inhibition of cell growth at 10 to 60 uM after 4 days; type: functional, cell-based; settings: C6, 96 h; how it was run: as §2
[15] = Antiproliferative activity against mouse NIH/3T3 cells assessed as inhibition of cell growth at 10 to 60 uM after 4 days; type: functional, cell-based; settings: NIH3T3, 96 h; how it was run: as §2
[16] = Antiproliferative activity against human PC3 cells assessed as induction of cell death at 40 to 60 uM after 4 days; type: functional, PC-3
How it was run: as §2, with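 “Cells seeded at” for “Cell counting:”, “per well” for “cells/well seeded”, “CO2” for “CO2 in medium”, “HT-29, HeLa, C6, NIH-3T3).” for “the others).”, “solution” for “stock”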

HT-29 [17] = test: Antiproliferative activity against human HT-29 cells assessed as induction of cell death at 40 to 60 uM after 4 days; type: functional
How it was run: as §2, with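 “Cells seeded at” for “Cell counting:”, “per well” for “cells/well seeded”, “CO2” for “CO2 in medium”, “HT-29, HeLa, C6, NIH-3T3).” for “the others).”, “solution” for “stock”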

Jurkat [18] = test: Antiproliferative activity against human Jurkat cells assessed as induction of cell death at 40 to 60 uM after 4 days; type: functional
How it was run: as §2, with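 “Cells seeded at” for “Cell counting:”, “per well” for “cells/well seeded”, “CO2” for “CO2 in medium”, “HT-29, HeLa, C6, NIH-3T3).” for “the others).”, “solution” for “stock”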

C6 [19] = test: Antiproliferative activity against rat C6 cells assessed as induction of cell death at 40 to 60 uM after 4 days; type: functional
How it was run: as §2, with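 “Cells seeded at” for “Cell counting:”, “per well” for “cells/well seeded”, “CO2” for “CO2 in medium”, “HT-29, HeLa, C6, NIH-3T3).” for “the others).”, “solution” for “stock”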

[20] = Antiproliferative activity against mouse NIH/3T3 cells assessed as induction of cell death at 40 to 60 uM after 4 days; type: functional, NIH3T3
How it was run: as §2, with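 “Cells seeded at” for “Cell counting:”, “per well” for “cells/well seeded”, “CO2” for “CO2 in medium”, “HT-29, HeLa, C6, NIH-3T3).” for “the others).”, “solution” for “stock”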

PC-3 [21] = test: Induction of apoptosis in human PC3 cells assessed as induction of procaspase-3 cleavage at 40 uM after 48 hrs by Western blot method; type: functional
How it was run: (§3)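 Western blot: 40 000 cells/well exposed 2−4 days to 40 μM (HeLa 10 and 30 μM) or 0.2% DMSO. Lysed in Laemmli buffer, run on 12.5% SDS-PAGE, moved to nitrocellulose. Probed overnight at 4 °C with rabbit anti-caspase-3 (1/1000), then Alexa-488 secondary. β-Actin loading control; fluorescence read on a laser scanner.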

PC-3 [22] = test: Induction of apoptosis in human PC3 cells assessed as induction of procaspase-3 cleavage at 40 uM after 96 hrs by Western blot method; type: functional; how it was run: as §3
HT-29 [23] = test: Induction of apoptosis in human HT-29 cells assessed as induction of procaspase-3 cleavage at 40 uM after 48 hrs by Western blot method; type: functional; how it was run: as §3
HeLa [24] = test: Induction of apoptosis in human HeLa cells assessed as induction of procaspase-3 cleavage at 10 uM after 48 hrs by Western blot method; type: functional; how it was run: as §3
HeLa [25] = test: Induction of apoptosis in human HeLa cells assessed as induction of procaspase-3 cleavage at 30 uM after 48 hrs by Western blot method; type: functional; how it was run: as §3
Jurkat [26] = test: Induction of apoptosis in human Jurkat cells assessed as induction of procaspase-3 cleavage at 40 uM after 48 hrs by Western blot method; type: functional, cell-based; how it was run: as §3
C6 [27] = test: Induction of apoptosis in rat C6 cells assessed as induction of procaspase-3 cleavage at 40 uM after 48 hrs by Western blot method; type: functional, cell-based; how it was run: as §3
NIH3T3 [28] = test: Induction of apoptosis in mouse NIH/3T3 cells assessed as induction of procaspase-3 cleavage at 40 uM after 48 hrs by Western blot method; type: functional, cell-based; how it was run: as §3
PC-3 [29] = test: Inhibition of DNA synthesis in human PC3 cells assessed as reduction in BrdU incorporation at 40 uM pre-incubated for 30 hrs by Southern blotting method; type: functional
How it was run: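 PC-3, 10^6 cells per flask, held 30 h at 40 μM or 0.2% DMSO, then 18 h BrdU labeling. Genomic DNA isolated by proteinase K/phenol-chloroform; 400 ng run on agarose, blotted to nitrocellulose, acid-denatured, probed with anti-BrdU and Alexa 647 secondary. Scanned signal normalized to ethidium bromide DNA fluorescence.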

PC-3 [30] = test: Inhibition of DNA synthesis in human PC3 cells assessed as reduction in post-mitotic nuclei level at 40 uM pre-incubated for 30 hrs by immunofluorescence microscopy (reference value: 85%); type: functional; settings: PC-3, read-out: INH
PC-3 [31] = test: Induction of cell cycle arrest in human PC3 cells assessed as accumulation at G1 phase at 40 uM incubated for 48 hrs by propidium iodide staining based flow cytometry (reference value: 57.8 +/- 0.6%); type: functional
PC-3 [32] = test: Induction of cell cycle arrest in human PC3 cells assessed as accumulation at S phase at 40 uM incubated for 48 hrs by propidium iodide staining based flow cytometry (reference value: 21.6 +/- 0.2%); type: functional
PC-3 [33] = test: Induction of cell cycle arrest in human PC3 cells assessed as accumulation at G2/M phase at 40 uM incubated for 48 hrs by flow propidium iodide staining based flow cytometry (reference value: 20 +/- 0.6%); type: functional
PC-3 [34] = test: Reduction in mitotic spindles formation in human PC3 cells at 40 uM incubated for 48 hrs by tubulin immunofluorescence assay; type: functional; settings: PC-3, 48 h
How it was run: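 Mitotic spindles: PC-3 in chamber slides (10 000/well), 2 days with 40 μM or 0.2% DMSO. Ethanol/glycine fixation, anti-β-tubulin 1/200 for 2 h at 37 °C, then Alexa 488 secondary. Mitotic cells scored by fluorescence microscopy in random fields; at least 6000−10 000 cells counted per group.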

[35] = Toxicity against human NHDF assessed as cell viability up to 20 uM incubated for 3 days by MTT assay; type: cell-based; settings: NHDF cells, read-out: Activity; how it was run: as §1
[36] = Toxicity against human NHDF assessed as cell viability at 40 uM incubated for 3 days by MTT assay; type: cell-based; settings: NHDF cells, read-out: Activity; how it was run: as §1
[37] = Toxicity against human NHDF assessed as cell viability at 80 uM incubated for 3 days by MTT assay; type: cell-based; settings: NHDF cells, read-out: Activity; how it was run: as §1

## O=c1ccc2nccc3c4ccccc4n1c23 [CANTHIN-6-ONE]
[1]
  viability at 72 h, 160 µM: 33%
[2]
  EC50 at 3 days: 115 µM
PC-3 [3]
  growth inhibition (GI): Active
HT-29 [4]
  growth inhibition (GI): Active
Jurkat [5]
  growth inhibition (GI): Active
C6 [6]
  growth inhibition (GI): Active
NIH3T3 [7]
  growth inhibition (GI): Active
HeLa [8]
  inhibition of growth at 40 µM: > 90%
HeLa [9]
  inhibition of growth at 10 µM: 100%
[10]
  EC50: 15 µM
HT-29 [11]
  EC50: 15 µM
Jurkat [12]
  EC50: 15 µM
HeLa [13]
  EC50: 5 µM
C6 [14]
  EC50: 15 µM
[15]
  EC50: 15 µM
[16]
  Activity: <=30%
HT-29 [17]
  Activity: <=30%
Jurkat [18]
  Activity: <=30%
C6 [19]
  Activity: <=30%
[20]
  Activity: <=30%
PC-3 [21]
  fold change (FC): 2
PC-3 [22]
  fold change (FC): 7
HT-29 [23]
  fold change (FC): 2
HeLa [24]
  fold change (FC): 1.5
HeLa [25]
  fold change (FC): 3.5
Jurkat [26]
  Activity: inactive
C6 [27]
  Activity: inactive
NIH3T3 [28]
  Activity: inactive
PC-3 [29]
  inhibition at 40 µM: 80%
PC-3 [30]
  inhibition at 40 µM: 60%
PC-3 [31]
  Activity: 38.1%
PC-3 [32]
  Activity: 13.3%
PC-3 [33]
  Activity: 47.8%
PC-3 [34]
  inhibition at 40 µM: 80%
[35]
  viability at 72 h: 80%
[36]
  viability at 72 h, 40 µM: 80%
[37]
  viability at 72 h, 80 µM: 64%
